Active and inactive are the calls of the source. The rule behind the calls is not given here.
Legend:
[1] = biological target: T1, Tubulin (Homo sapiens) (UniProt P68371+Q9H4B7+P0DPH7+P68366+Q13509+Q71U36+P04350+Q3ZCM7+P07437+P68363+Q9BQE3+Q6PEY2+Q13885+Q9BVA1+Q9BUF5); assay: Inhibition of tubulin polymerization in human HepG2 cells assessed as abnormal microtubule network formation at 0.04 to 0.1 uM after 12 hrs by DAPI staining based immunofluorescence confocal laser scanning microscopic analysis; format: cell-based
[2] = tested on: HeLa; assay: Cell cycle arrest in human HeLa cells assessed as accumulation at G2/M phase at 0.020 uM after 24 hrs by propidium iodide staining based flow cytometric analysis (reference value: 17.72%); format: functional
Summary of the method: (§1)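 HepG2 and HeLa cells were exposed to 0, 0.020, 0.040, 0.060, 0.080 or 0.10 µM for 6, 12 or 24 h. DNA content was stained with propidium iodide and analysed by flow cytometry to give the percentage of cells in G0/G1, S and G2/M phases; sub-G1 cells were also recorded.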

[3] = tested on: Mus musculus; assay: Hepatotoxicity in nude mouse xenografted with human HeLa cells assessed as morphological changes in liver cells at 10 to 20 mg/kg, ip after 14 days by hematoxylin and eosin staining based microscopic analysis; format: toxicity, organism-based; settings: in vivo, 336 h
Summary of the method: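 HeLa xenograft nude mice with tumours near 100 mm³, randomised to four groups of 28 mice in total. Dosing was intraperitoneal: vehicle, CA-4 10 mg/kg, or test compound at 10 or 20 mg/kg, continued for 14 days. Heart, liver, kidney and spleen were then H&E-stained and examined for inflammatory infiltration, edema, necrosis and cell morphology.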

[4] = tested on: HeLa; assay: Cell cycle arrest in human HeLa cells assessed as accumulation at S phase at 0.020 uM after 24 hrs by propidium iodide staining based flow cytometric analysis (reference value: 17.46%); format: functional; summary of the method: as §1
[5] = tested on: HeLa; assay: Induction of apoptosis in human HeLa cells assessed as early apoptotic cells at 0.040 uM after 24 hrs by Annexin V-FITC/propidium iodide staining based flow cytometric analysis (reference value: 6.17%); format: functional
Summary of the method: (§2)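 HepG2 and HeLa cells were exposed to 0, 0.02, 0.040, 0.060, 0.080 and 0.10 µM for 6, 12 and 24 h. Cells were double-stained with Annexin V-FITC/PI and read by flow cytometry. Apoptotic rate was the percentage of FITC-positive cells, counting early plus late apoptotic.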

[6] = tested on: HeLa; assay: Cell cycle arrest in human HeLa cells assessed as accumulation at S phase at 0.080 uM after 24 hrs by propidium iodide staining based flow cytometric analysis (reference value: 17.46%); format: functional; summary of the method: as §1
[7] = tested on: HeLa; assay: Induction of apoptosis in human HeLa cells assessed as viable cells at 0.060 uM after 24 hrs by Annexin V-FITC/propidium iodide staining based flow cytometric analysis (reference value: 88.6%); format: functional; settings: read-out: Activity; summary of the method: as §2
[8] = tested on: HeLa; assay: Cell cycle arrest in human HeLa cells assessed as accumulation at G2/M phase at 0.060 uM after 24 hrs by propidium iodide staining based flow cytometric analysis (reference value: 17.72%); format: functional; summary of the method: as §1
[9] = tested on: HepG2; assay: Induction of apoptosis in human HepG2 cells assessed as viable cells at 0.080 uM after 24 hrs by Annexin V-FITC/propidium iodide staining based flow cytometric analysis (reference value: 94.5%); format: functional; settings: HepG2, 24 h, read-out: Activity; summary of the method: as §2
[10] = Cytotoxicity against HEK293T cells assessed as reduction in cell viability after 48 hrs by MTT assay; format: cell-based, HEK-293T; settings: human
[11] = tested on: Mus musculus; assay: Toxicity in nude mouse xenografted with human HeLa cells assessed as morphological changes in spleen cells at 10 to 20 mg/kg, ip after 14 days by hematoxylin and eosin staining based microscopic analysis; format: organism-based; settings: in vivo, 336 h
[12] = tested on: HepG2; assay: Induction of apoptosis in human HepG2 cells assessed as viable cells at 0.020 uM after 24 hrs by Annexin V-FITC/propidium iodide staining based flow cytometric analysis (reference value: 94.5%); format: functional; settings: HepG2, 24 h, read-out: Activity; summary of the method: as §2
[13] = tested on: HepG2; assay: Induction of apoptosis in human HepG2 cells assessed as early apoptotic cells at 0.080 uM after 24 hrs by Annexin V-FITC/propidium iodide staining based flow cytometric analysis (reference value: 2.31%); format: functional; summary of the method: as §2
[14] = tested on: Mus musculus; assay: Toxicity in nude mouse xenografted with human HeLa cells assessed as change in mouse kidney weight at 10 to 20 mg/kg, ip after 14 days; format: organism-based; settings: in vivo, 336 h
[15] = tested on: Mus musculus; assay: Cardiotoxicity in nude mouse xenografted with human HeLa cells assessed as morphological changes in heart cells at 10 to 20 mg/kg, ip after 14 days by hematoxylin and eosin staining based microscopic analysis; format: toxicity, organism-based; settings: in vivo, 336 h
Summary of the method: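 Excised tumours and heart, liver, kidney and spleen were H&E-stained and examined microscopically. Tumour scoring covered cell arrangement and necrosis. Organ scoring covered inflammatory infiltration, edema, necrosis and cell morphology.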

[16] = tested on: HeLa; assay: Cell cycle arrest in human HeLa cells assessed as accumulation at G2/M phase at 0.080 uM after 12 hrs by propidium iodide staining based flow cytometric analysis relative to control; format: functional; summary of the method: as §1
[17] = tested on: HeLa; assay: Induction of apoptosis in human HeLa cells assessed as early apoptotic cells at 0.060 uM after 24 hrs by Annexin V-FITC/propidium iodide staining based flow cytometric analysis (reference value: 6.17%); format: functional; summary of the method: as §2
[18] = tested on: HeLa; assay: Cell cycle arrest in human HeLa cells assessed as accumulation at G2/M phase at 0.080 uM after 24 hrs by propidium iodide staining based flow cytometric analysis (reference value: 17.72%); format: functional; summary of the method: as §1
[19] = tested on: Mus musculus; assay: Toxicity in nude mouse xenografted with human HeLa cells assessed as change in mouse liver weight at 10 to 20 mg/kg, ip after 14 days; format: organism-based; settings: in vivo, 336 h
[20] = biological target: T1, Tubulin (Homo sapiens); assay: Inhibition of tubulin polymerization in human HepG2 cells assessed as mitotic catastrophe formation at 0.04 to 0.1 uM after 12 hrs by DAPI staining based immunofluorescence confocal laser scanning microscopic analysis; format: cell-based
[21] = tested on: HepG2; assay: Induction of apoptosis in human HepG2 cells assessed as late apoptotic cells at 0.020 uM after 24 hrs by Annexin V-FITC/propidium iodide staining based flow cytometric analysis (reference value: 2.93%); format: functional; summary of the method: as §2
[22] = tested on: HeLa; assay: Cell cycle arrest in human HeLa cells assessed as accumulation at G0/G1 phase at 0.10 uM after 24 hrs by propidium iodide staining based flow cytometric analysis (reference value: 66.26%); format: functional; summary of the method: as §1
[23] = tested on: Mus musculus; assay: Toxicity in nude mouse xenografted with human HeLa cells assessed as cellular inflammatory infiltration in spleen at 10 to 20 mg/kg, ip after 14 days by hematoxylin and eosin staining based microscopic analysis; format: organism-based; settings: in vivo, 336 h
[24] = tested on: HepG2; assay: Cell cycle arrest in human HepG2 cells assessed as accumulation at G0/G1 phase at 0.080 uM after 24 hrs by propidium iodide staining based flow cytometric analysis (reference value: 55.63%); format: functional; summary of the method: as §1
[25] = tested on: HepG2; assay: Induction of apoptosis in human HepG2 cells assessed as early apoptotic cells at 0.040 uM after 24 hrs by Annexin V-FITC/propidium iodide staining based flow cytometric analysis (reference value: 2.31%); format: functional; summary of the method: as §2
[26] = tested on: HepG2; assay: Induction of apoptosis in human HepG2 cells assessed as viable cells at 0.060 uM after 24 hrs by Annexin V-FITC/propidium iodide staining based flow cytometric analysis (reference value: 94.5%); format: functional; settings: HepG2, 24 h, read-out: Activity; summary of the method: as §2
[27] = tested on: Mus musculus; assay: Nephrotoxicity in nude mouse xenografted with human HeLa cells assessed as necrosis in kidney at 10 to 20 mg/kg, ip after 14 days by hematoxylin and eosin staining based microscopic analysis; format: toxicity, organism-based; settings: in vivo, 336 h

COc1cccc(C2=NN(C(=O)c3ccc(C)nc3)C(c3cn(C)c4ccc(OC)cc34)C2)c1 (configuration not stated)
inhibition [1]: Active
Activity [2]: 21.23%
Activity [3]: Non-Toxic
Activity [4]: 9.62%
Activity [5]: 11%
Activity [6]: 9.17%
viability at 0.06 µM [7]: 66.9%
Activity [8]: 65.43%
viability at 0.08 µM [9]: 81.4%
CC50 at 48 h [10]: > 300 µM
Activity [11]: Non-Toxic
viability at 0.02 µM [12]: 92.9%
Activity [13]: 9.61%
Activity [14]: Non-Toxic
Activity [15]: Non-Toxic
Activity [16]: 66.08%
Activity [17]: 26.1%
Activity [18]: 71.2%
Activity [19]: Non-Toxic
inhibition [20]: Active
Activity [21]: 3.18%
Activity [22]: 6.19%
Activity [23]: Non-Toxic
Activity [24]: 7.81%
Activity [25]: 7.34%
viability at 0.06 µM [26]: 85.7%
Activity [27]: Non-Toxic

From ChEMBL document CHEMBL4270573, “Novel nicotinoyl pyrazoline derivates bearing N-methyl indole moiety as antitumor agents: Design, synthesis and evaluation” (Eur J Med Chem, 2018)
